Results: PMC11842550 (Scientific Reports, 2025)
Entries after “also recorded” stand apart in the source; their conditions may differ. Read-outs that look alike come from different tables or passages of the source. Bridges are numbered along the chain shown (N, C = ends). Where no end group is shown, it is not given here.

Experiments:
[1] = test system: Borrelia; test: Dot blot binding of individual phage clones to Borrelia; design: species or system Borrelia garinii (strain SKT-7.1); conditions: spirochetes fixed on PVDF membrane, anti-M13 antibody
How it was run: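 2 µl Borrelia (PBS, OD600 1.2) are spotted on activated PVDF, air-dried, fixed with 4% paraformaldehyde for 10 min, dried overnight and blocked for 1 h. Individual phage clones from the third panning (10^11) are added for 1 h with shaking. After PBS-0.05% Tween washes, anti-M13 pIII mAb (1:1000) then IRDye […] anti-mouse (1:15000) are applied, 1 h each. Read at 800 nm. No-phage negative control.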

[2] = test system: spirochetal form of Borrelia; format: cell-based, Borrelia garinii (strain SKT-7.1); conditions: 5 days, 33 °C; for viability of Borrelia (spirochetal form): peptide 1.67 µM, triplicate; for inhibition of the spiral form of Borrelia: 0.41 µM
How it was run: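 Early-log Borrelia (BSK-II with 6% rabbit serum, 33 °C, about 2 weeks) are counted by flow cytometry. 2 × 10^3 cells go into 200 µl fresh BSK-II with test peptide at 6.67, 3.33, 1.67 or 0 µM, 33 °C for 5 days, then are recounted by flow cytometry. Percent inhibition is relative to 0 µM. Follow-up runs use 0.83, 0.41, 0.20 and 0.10 µM. Doxycycline (50 µM–5 nM) is the positive control.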

[3] = test system: cystic form of Borrelia; test: Inhibition of conversion of cystic form into spirochetal form; format: cell-based, Borrelia garinii (strain SKT-7.1); conditions: for recovery of cystic Borrelia and transformation into the spirochetal form: peptides 1.66 µM for 16 h
How it was run: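 Cysts formed by 1:1 dilution of early-log culture in serum-free BSK-II, 2 weeks at 15 °C. 2 × 10^3 cysts exposed 16 h to test compound (two-fold series, 3.33–0.05 µM) in serum-free BSK-II, then pelleted and compound removed. Regrown 15 days at 33 °C in serum-containing BSK-II. Counted by flow cytometry; % inhibition vs PBS control; doxycycline 50 nM control.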

[4] = test system: brain microvascular endothelial cells (BMECs); test: Cell-ELISA binding to endothelial cells; conditions: 2 µg peptide, fixed BMEC monolayer, triplicate
How it was run: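 BMEC monolayers in 96 wells are washed with PBS and fixed in 4% paraformaldehyde for 10 min, then blocked. They are incubated with 2 µg His-tagged test peptide and washed with PBS-T. Bound peptide is detected with HisProbe-HRP (1:1000, 1 h, room temperature) and TMB (25 min), stopped with 2 M H2SO4, read at 450 nm. Triplicates. Negative controls omit cells or peptide.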

[5] = test system: spirochetal form of Borrelia as well as biofilm; conditions: compared to antibiotics; cited from earlier work
[6] = test system: bacterial cell wall; conditions: cited from earlier work
[7] = test system: Borrelia; test: ELISA binding of Bor peptides to Borrelia; design: species or system Borrelia garinii (strain SKT-7.1); conditions: for affinity to spirochetal form, cystic form and trypsin-shaved Borrelia (ELISA): 2 µg/well
How it was run: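 Paraformaldehyde-fixed early-log Borrelia in microtiter wells are incubated 1 h with His-tagged test peptide, 2 µg/well for screening. Two-fold dilutions from 2.6 µM to 86 nM are used for concentration dependence, with the peptide-omitted background subtracted. Detection: five PBS-T washes, HisProbe-HRP (1:1000, 0.5% BSA, 1 h, room temperature), TMB 25 min, 2 M H2SO4 stop, 450 nm. Triplicates. Negative controls omit Borrelia or peptide.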

[8] = test system: HEK293T cells; test: Cell toxicity, XTT assay; format: cell-based; conditions: 3.33 µM, 24 h, six replicates
How it was run: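 HEK293T cells are grown in high-glucose DMEM with 2 mM L-glutamine and 5% FBS (37 °C, 5% CO2) to 70% confluence. They get test peptide at 3.33 or 0 µM for 24 h. XTT reagent is added for 3 h and read at 450 nm. Controls are PBS (negative) and 0.1% Triton X. Six replicates. Metabolic activity is blank-subtracted sample ×100 over blank-subtracted PBS control.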

[9] = test system: BBB model (BMECs, cell line D3); format: in vitro ADME; conditions: 1 µg/ml Cy5.5 labelled, luminal to abluminal
How it was run: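 D3 BMECs (5 × 10^5) are seeded on collagen-I-coated transwell inserts (1 µm pores) in complete endothelial medium. Barrier is confirmed by TEER and dextran. Cy5.5-NHS-labelled truncated OspA fragments (beta sheets 10–11 or 12–16), angiopep-2-Cy5.5 or CF770 dextran go luminally at 1 µg/ml, 37 °C. Abluminal fluorescence (650/705 nm; 770/797 nm) is read at 1, 2 and 3 h and converted by standard curves.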

Molecule: ACRGATPMSCGGGS (disulfide 2-10 (inferred)) [Ph.Bor-8]
- binding of phage clone to Borrelia in dot blot [1]: best binders

Molecule: MRGSHHHHHHGSNEKGETSEKTIVRANGTRLEYTDIKSDGIEGRVDGGGGSDDDDKMACGYSSFNRCGGGS (disulfide 59-67 (inferred)) [Bor-16]
- viability of Borrelia (spirochetal form) [2]: < 50%
- recovery of cystic Borrelia and transformation into the spirochetal form [3]: significantly reduced
- binding to brain microvascular endothelial cells (cell-ELISA) [4]: bind endothelial cells

Molecule: ACTPSFSKICGGGS (disulfide 2-10 (inferred)) [Ph.Bor-11]
- binding of phage clone to Borrelia in dot blot [1]: best binders

Molecule: C[C@H]1c2cccc(O)c2C(=O)C2=C(O)[C@]3(O)C(=O)C(C(N)=O)=C(O)[C@@H](N(C)C)[C@@H]3[C@@H](O)[C@@H]21 [doxycycline, reference compound]
- inhibition of transformation and recovery of cysts into the spirochetal form ([3]; 0.05 µM for 16 h): did not inhibit

Molecule: ACPRGIGLQCGGGS (disulfide 2-10 (inferred)) [Ph.Bor-26]
- binding of phage clone to Borrelia in dot blot [1]: best binders

Molecule: MRGSHHHHHHGSNEKGETSEKTIVRANGTRLEYTDIKSDGIEGRVDGGGGSDDDDKMACPRGIGLQCGGGS (disulfide 59-67 (inferred)) [Bor-26]
- viability of Borrelia (spirochetal form) [2]: < 50%
- recovery of cystic Borrelia and transformation into the spirochetal form [3]: significantly reduced
- binding to brain microvascular endothelial cells (cell-ELISA) [4]: bind endothelial cells

Molecule: melittin
- effect on the spirochetal form of Borrelia as well as biofilm [5]: significant effect
- time to destabilise the bacterial cell wall [6]: roughly 75 min

Molecule: MRGSHHHHHHGSNEKGETSEKTIVRANGTRLEYTDIKSDGIEGRVDGGGGSDDDDKMACQPRNLNNCGGGS (disulfide 59-67 (inferred)) [Bor-18]
- inhibition of the spiral form of Borrelia [2]: more than 50%
- viability of Borrelia (spirochetal form) [2]: < 50%
- affinity to spirochetal form, cystic form and trypsin-shaved Borrelia (ELISA) [7]: showed affinity for all three forms
- Absorbance450 in ELISA, binding to Borrelia ([7]; peptide 0.08 µM, early log phase Borrelia, negative control subtracted): 0.8
- binding to Borrelia in ELISA compared with other peptides ([7]; peptide 0.16 µM, early log phase Borrelia): significantly higher; also recorded: showed binding affinity
- binding to brain microvascular endothelial cells (cell-ELISA) [4]: bind endothelial cells

Molecule: NEKGETSEKTIVRANGTRLEYTDIKSDG [O-BBB]
- borreliacidal effect on spirochetal form ([2]; 6.67 µM): no borreliacidal effect
- affinity to Borrelia (ELISA) ([7]; 2 µg peptide per well, fixed Borrelia, HisProbe-HRP, 450 nm, triplicate): no affinity for Borrelia
- effect on cell metabolic activity (XTT) [8]: no adverse effects
- binding to brain microvascular endothelial cells (cell-ELISA) [4]: bind endothelial cells
- crossing of BBB model compared with angiopep-2 ([9]; 2nd hr): comparable to that of angiopep-2
- crossing of BBB model compared with angiopep-2 ([9]; 3rd hr): significantly higher than that of angiopep-2

Molecule: ACHNTPHHLCGGGS (disulfide 2-10 (inferred)) [Ph.Bor-23]
- binding of phage clone to Borrelia in dot blot [1]: best binders

Molecule: ACQPRNLNNCGGGS (disulfide 2-10 (inferred)) [Ph.Bor-18]
- binding of phage clone to Borrelia in dot blot [1]: best binders

Molecule: ACGYSSFNRCGGGS (disulfide 2-10 (inferred)) [Ph.Bor-16]
- binding of phage clone to Borrelia in dot blot [1]: best binders

Molecule: ACLKLGEKWCGGGS (disulfide 2-10 (inferred)) [Ph.Bor-1]
- binding of phage clone to Borrelia in dot blot [1]: best binders

Molecule: ACHNTSARVCGGGS (disulfide 2-10 (inferred)) [Ph.Bor-29]
- binding of phage clone to Borrelia in dot blot [1]: best binders

Molecule: ACNVRTCHDCGGGS (disulfide (positions not given here)) [Ph.Bor-24]
- binding of phage clone to Borrelia in dot blot [1]: best binders

Molecule: ACHNETQKMCGGGS (disulfide 2-10 (inferred)) [Ph.Bor-9]
- binding of phage clone to Borrelia in dot blot [1]: best binders

Molecule: MRGSHHHHHHGSNEKGETSEKTIVRANGTRLEYTDIKSDGIEGRVDGGGGSDDDDKMACTPSFSKICGGGS (disulfide 59-67 (inferred)) [Bor-11]
- inhibition of the spiral form of Borrelia [2]: more than 50%
- viability of Borrelia (spirochetal form) [2]: < 50%
- growth inhibition of cystic form ([3]; 0.41 µM, 16 h exposure, t-test p < 0.05): inhibiting growth significantly
- recovery of cystic Borrelia and transformation into the spirochetal form [3]: significantly reduced
- affinity to spirochetal form, cystic form and trypsin-shaved Borrelia (ELISA) [7]: showed affinity for all three forms
- effect on cell metabolic activity (XTT) [8]: no adverse effects
- binding to brain microvascular endothelial cells (cell-ELISA) [4]: bind endothelial cells
